{"source": "paper PMC6161044", "about": "(ACS Central Science, 2018)", "key": {"[1]": {"molecular_target": "GalNAc-T4 Lectin Flexible Loop (LFL) deletion/mutant (P463DNNP467 to GGG) (Homo sapiens, UniProt Q8N4A0, DEL463-464/N465G/N466G/P467G)", "assay": "Transferase assay and kinetics, LFL mutant", "type": "biochemical", "details": "for UDP-GalNAc Hydrolysis %: LFL deletion/mutant, Sephadex G10 chromatography (Figure S8)", "method_in_brief": "(§1)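 Enzyme construct residues 36–578, wild-type or site-directed mutants. Reaction: 75 mM Na cacodylate pH 6.5, 1 mM 2-mercaptoethanol, 10 mM MnCl2, 0.25 mM UDP-[3H]GalNAc, 0.004–1.4 mM (glyco)peptide and 0.02–0.2 μM enzyme, at 37 °C for 10–180 min (≤30% donor used). EDTA quench, Dowex, then Sephadex G10 to separate transfer from hydrolysis. Rates hydrolysis-corrected, 2–5 repeats; Km, Vmax and Ki from Michaelis–Menten ± substrate-inhibition fits.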"}, "[2]": {"molecular_target": "T1, GalNAc-T4 wild-type (Homo sapiens, UniProt Q8N4A0)", "assay": "Transferase assay and kinetics, wild-type GalNAc-T4", "type": "biochemical", "details": "for Activity relative to glycopeptides 4 and 5 (fold higher): from Figure 1a", "method_in_brief": "as §1"}, "[3]": {"molecular_target": "T2, GalNAc-T4 (Homo sapiens, UniProt Q8N4A0)", "assay": "Surface plasmon resonance binding to GalNAc-T4", "details": "wild-type", "method_in_brief": "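SPR binding of glycopeptide substrate to wild-type enzyme, run with excess UDP and MnCl2 present; Kd obtained by fitting the binding data.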"}, "[4]": {"molecular_target": "GalNAc-T4 Lectin Mutant (D459H) (Homo sapiens, UniProt Q8N4A0, D459H)", "assay": "Transferase assay and kinetics, lectin mutant", "type": "biochemical", "details": "for UDP-GalNAc Hydrolysis %: Sephadex G10 chromatography (Figure S8)", "method_in_brief": "as §1"}, "[5]": {"molecular_target": "catalytic domain mutant of GalNAc-T4 (T283S-Q285A) (Homo sapiens, UniProt Q8N4A0, Q285A/T283S)", "assay": "Surface plasmon resonance binding to GalNAc-T4 catalytic mutant", "details": "T283S/Q285A catalytic mutant (Figure S11)"}, "[6]": {"molecular_target": "GalNAc-T4 Catalytic/LFL Mutant (T283S-Q285A-D464A) (Homo sapiens, UniProt Q8N4A0, D464A/Q285A/T283S)", "assay": "Transferase assay and kinetics, catalytic/LFL mutant", "type": "biochemical", "method_in_brief": "as §1"}, "[7]": {"molecular_target": "T2, GalNAc-T4", "assay": "STD-NMR epitope mapping with GalNAc-T4", "type": "binding", "details": "~877 μM glycopeptide, 13.5 μM GalNAc-T4, 75 μM UDP, 75 μM MnCl2, 298 K"}, "[8]": {"molecular_target": "GalNAc-T4 Catalytic Mutant (T283S-Q285A) (Homo sapiens, UniProt Q8N4A0, Q285A/T283S)", "assay": "Transferase assay and kinetics, catalytic mutant", "type": "biochemical"}, "[9]": {"molecular_target": "T1, GalNAc-T4 wild-type", "details": "cited from earlier work"}, "[10]": {"molecular_target": "T2, GalNAc-T4", "details": "in presence of GalNAc-T4, UDP, MnCl2; cited from earlier work"}, "[11]": {"molecular_target": "T2, GalNAc-T4", "details": "wild-type GalNAc-T4, excess UDP and MnCl2; saturation not achieved; cited from earlier work"}, "[12]": {"molecular_target": "GalNAc-T4 catalytic mutant (T283S, Q285A), residues 36-578 (human, UniProt Q8N4A0 36-578, T283S | Q285A)", "assay": "SPR"}, "[13]": {"molecular_target": "GalNAc-T4 (polypeptide GalNAc-transferase 4), wild type, residues 36-578 (human, UniProt Q8N4A0 36-578)", "assay": "SPR"}}, "note": "Where “and” joins values, the source holds several entries; their conditions need not be identical. Equal entries are not always repeated. Ends that are not written are not given here. Peptide text beside a SMILES is read from it. * marks the point of attachment. αGalNAc = CC(=O)N[C@@H]1[C@@H](O)[C@@H](O)[C@@H](CO)O[C@@H]1*"}
{"molecule": "CC(=O)N[C@H]1[C@@H](O[C@H](C)[C@H](NC(=O)CNC(=O)[C@H](C)NC(=O)CNC(=O)[C@H](C)NC(=O)CNC(=O)[C@H](C)NC(=O)CNC(=O)[C@@H](NC(=O)[C@H](C)NC(=O)CN)[C@@H](C)O[C@H]2O[C@H](CO)[C@H](O)[C@H](O)[C@H]2NC(C)=O)C(=O)N[C@H](C(=O)N2CCC[C@H]2C(=O)NCC(=O)N2CCC[C@H]2C(=O)NCC(N)=O)[C@@H](C)O)O[C@H](CO)[C@H](O)[C@@H]1O", "note": "[compound 6] (H-GAT(αGalNAc)GAGAGAGT(αGalNAc)TPGPG-NH2; N-terminus and C-terminus assumed)", "values": [{"measurement": "Apparent Vmax relative to wt GalNAc-T4 (fold higher)", "setting": "[1]; LFL mutant", "result": "~2", "unit": "fold"}, {"measurement": "Catalytic efficiency (Vmax/Km) relative to peptide 3 (fold higher)", "setting": "[2]", "result": "~1.5", "unit": "fold"}, {"measurement": "Catalytic efficiency (Vmax/Km) relative to peptide 4 (fold higher)", "setting": "[2]", "result": "~150", "unit": "fold"}, {"measurement": "Km relative to peptide 3 (fold lower)", "setting": "[2]", "result": "~1.3", "unit": "fold"}, {"measurement": "Activity relative to glycopeptides 4 and 5 (fold higher)", "setting": "[2]", "result": "~10", "unit": "fold"}, {"measurement": "Kd (SPR) relative to Km (fold higher)", "setting": "[3]", "result": "~2", "unit": "fold"}, {"measurement": "Km increase relative to wt GalNAc-T4", "setting": "[4]", "result": "~20", "unit": "fold"}, {"measurement": "Vmax decrease relative to wt GalNAc-T4", "setting": "[4]", "result": "~5", "unit": "fold"}, {"measurement": "UDP-GalNAc Hydrolysis %", "setting": "[4]", "result": "~20", "unit": "%"}, {"measurement": "Kd by SPR relative to wt transferase (fold higher)", "setting": "[5]", "result": "~6", "unit": "fold"}, {"measurement": "Km relative to catalytic mutant (fold lower)", "setting": "[6]", "result": "~4", "unit": "fold"}, {"measurement": "STD-NMR response, H2 proton of the GalNAc at Thr11", "setting": "[7]; catalytic domain bound neighboring GalNAc", "result": 50, "unit": "%"}, {"measurement": "STD-NMR response, H2 proton of the GalNAc at Thr3", "setting": "[7]; remote lectin bound GalNAc", "result": 90, "unit": "%"}, {"measurement": "Catalytic efficiency Vmax/Km as fraction of wt", "setting": "[8]", "result": "about 1/2"}, {"measurement": "Initial Vmax relative to wt transferase (fold higher)", "setting": "[8]", "result": "~2", "unit": "fold"}, {"measurement": "Km relative to wt (fold higher)", "setting": "[8]", "result": "~4 fold and ~3 fold"}]}
{"molecule": "AGAGT*TPGPGAGAT*GA [compound 5]", "values": [{"measurement": "UDP-GalNAc Hydrolysis %", "setting": "[1]", "result": "~50", "unit": "%"}, {"measurement": "Reduction in catalytic efficiency compared to wt GalNAc-T4", "setting": "[1]; LFL mutant", "result": "~50", "unit": "%"}, {"measurement": "Apparent activity and Vmax as fraction of the values for the catalytic and LFL mutants", "setting": "[6]", "result": "1/4"}, {"measurement": "Catalytic activity (Vmax) as fraction of wt GalNAc-T4 activity", "setting": "[8]", "result": "1/3"}, {"measurement": "Km relative to wt (fold higher)", "setting": "[8]", "result": "~2", "unit": "fold"}]}
{"molecule": "AGAGTTPGPGAGAT*GA [compound 2]", "values": [{"measurement": "UDP-GalNAc Hydrolysis %", "setting": "[1]", "result": "~90", "unit": "%"}, {"measurement": "Glycosylation by GalNAc-T4 (in words)", "setting": "[9]", "result": "imperceptibly glycosylated"}]}
{"molecule": "GAGAGAGT*TPGPG [compound 4]", "values": [{"measurement": "UDP-GalNAc Hydrolysis %", "setting": "[1]", "result": "~50", "unit": "%"}, {"measurement": "Reduction in catalytic efficiency compared to wt GalNAc-T4", "setting": "[1]; LFL mutant", "result": "~50", "unit": "%"}, {"measurement": "Catalytic efficiency relative to wt transferase (fold higher)", "setting": "[4]", "result": "~2", "unit": "fold"}, {"measurement": "Vmax relative to wt transferase (fold higher)", "setting": "[4]", "result": "~2", "unit": "fold"}, {"measurement": "Apparent activity and Vmax as fraction of the values for the catalytic and LFL mutants", "setting": "[6]", "result": "1/4"}, {"measurement": "Catalytic activity (Vmax) as fraction of wt GalNAc-T4 activity", "setting": "[8]", "result": "1/3"}, {"measurement": "Km relative to wt (fold higher)", "setting": "[8]", "result": "~2", "unit": "fold"}]}
{"molecule": "GAGAGAGTTPGPG [compound 1]", "values": [{"measurement": "UDP-GalNAc Hydrolysis %", "setting": "[1]", "result": "~90", "unit": "%"}, {"measurement": "STD-NMR enhancements (in words)", "setting": "[10]", "result": "No significant STD enhancements"}, {"measurement": "Glycosylation by GalNAc-T4 (in words)", "setting": "[9]", "result": "imperceptibly glycosylated"}]}
{"molecule": "GAT*GAGAGAGTTPGPG [compound 3]", "values": [{"measurement": "Catalytic efficiency (Vmax/Km) relative to peptide 4 (fold higher)", "setting": "[2]", "result": "~100", "unit": "fold"}, {"measurement": "Km relative to peptide 4 (fold lower)", "setting": "[2]", "result": "~12", "unit": "fold"}, {"measurement": "Vmax relative to peptide 4 (fold higher)", "setting": "[2]", "result": "~8", "unit": "fold"}, {"measurement": "Activity relative to glycopeptides 4 and 5 (fold higher)", "setting": "[2]", "result": "~10", "unit": "fold"}, {"measurement": "Km increase relative to wt GalNAc-T4", "setting": "[4]", "result": "~20", "unit": "fold"}, {"measurement": "UDP-GalNAc Hydrolysis %", "setting": "[4]", "result": "~70", "unit": "%"}, {"measurement": "Kd by SPR (in words)", "setting": "[11]", "result": "in the mM range"}, {"measurement": "Km relative to wt (fold higher)", "setting": "[6]", "result": "~2", "unit": "fold"}, {"measurement": "Km relative to wt (fold higher)", "setting": "[8]", "result": "~2", "unit": "fold"}]}
{"molecule": "GATGAGAGAGTTPGPG (not fully specified (residues 3, 11); printed as GAT*GAGAGAGT*TPGPG)", "note": "[diglycopeptide 6, GAT*GAGAGAGT*TPGPG]", "values": [{"measurement": "fold change of Kd against the wt transferase", "setting": "[12]", "result": "~6", "unit": "fold"}, {"measurement": "Kd", "setting": "[13]", "result": "70 ± 15", "unit": "µM"}]}
